According to ChEMBL document CHEMBL3865794, “Novel securinine derivatives as topoisomerase I based antitumor agents” (Eur J Med Chem, 2016):
pIC50: −log10 of the molar value.

How the values were obtained:
[1] = target: T1, DNA topoisomerase 1 (Homo sapiens) (UniProt P11387); assay: Inhibition of DNA topoisomerase 1 (unknown origin) assessed as reduction in relaxation of supercoiled pBR322 plasmid DNA at 100 uM incubated for 30 mins by agarose gel electrophoresis relative to control
T1 sequence (whole entry): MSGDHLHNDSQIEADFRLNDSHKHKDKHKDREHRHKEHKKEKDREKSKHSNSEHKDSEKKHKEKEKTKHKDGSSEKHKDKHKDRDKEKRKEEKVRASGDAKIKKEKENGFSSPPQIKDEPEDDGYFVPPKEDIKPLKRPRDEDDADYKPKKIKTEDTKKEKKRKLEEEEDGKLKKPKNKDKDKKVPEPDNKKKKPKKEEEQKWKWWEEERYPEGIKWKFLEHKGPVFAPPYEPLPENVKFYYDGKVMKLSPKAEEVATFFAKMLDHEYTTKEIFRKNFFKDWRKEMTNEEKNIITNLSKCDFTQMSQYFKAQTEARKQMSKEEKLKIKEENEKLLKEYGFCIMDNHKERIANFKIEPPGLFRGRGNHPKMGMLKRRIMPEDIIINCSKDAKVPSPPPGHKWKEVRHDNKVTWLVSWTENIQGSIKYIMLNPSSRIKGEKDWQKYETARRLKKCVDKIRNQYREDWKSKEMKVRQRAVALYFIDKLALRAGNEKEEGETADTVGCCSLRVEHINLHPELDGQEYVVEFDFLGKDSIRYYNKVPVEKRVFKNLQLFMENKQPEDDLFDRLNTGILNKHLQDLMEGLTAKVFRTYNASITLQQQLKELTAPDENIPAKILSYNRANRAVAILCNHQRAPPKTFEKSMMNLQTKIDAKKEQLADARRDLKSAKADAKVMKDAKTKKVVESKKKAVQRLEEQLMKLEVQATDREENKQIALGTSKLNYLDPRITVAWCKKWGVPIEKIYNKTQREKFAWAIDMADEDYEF
In short: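 Supercoiled pBR322 DNA incubated with Topo I in the presence or absence of compound for 30 min at 37 °C. Reaction stopped with dye solution of bromophenol blue, xylene cyanol and glycerol. Products run on 1% agarose in 1× TAE for 40 min, then EB-stained and UV-imaged. Inhibition rate derived from gel gray-scale analysis relative to control. Camptothecin served as positive control.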

[2] = Growth inhibition of human A549 cells after 72 hrs by MTT assay; format: functional, cell-based
In short: (§1)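 Cells seeded at 5 × 10³ per well and incubated overnight in medium with 10% FBS. Medium then replaced with fresh medium containing compound at […] for 72 h. MTT (5 mg/mL stock, 20 µL per well) added for 4 h at 37 °C, formazan dissolved in DMSO, absorbance read at 570 nm. Each dose run in parallel triplicate. IC50 taken from mean absorbance versus concentration curves.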

[3] = Growth inhibition of human SH-SY5Y cells after 72 hrs by MTT assay; format: functional, cell-based; in short: as §1
[4] = Growth inhibition of human HepG2 cells after 72 hrs by MTT assay; format: functional, cell-based; in short: as §1
[5] = Growth inhibition of human HeLa cells after 72 hrs by MTT assay; format: functional, cell-based; in short: as §1

| Compound | inhibition [1] | pIC50 ([2]; Homo sapiens, A549, 72 h) | pIC50 ([3]; Homo sapiens, SH-SY5Y, 72 h) | pIC50 ([4]; Homo sapiens, HepG2, 72 h) | pIC50 ([5]; Homo sapiens, HeLa, 72 h) | pIC50 ([2]; a549) | pIC50 ([3]; sh-sy5y) | pIC50 ([4]; hepg2) | pIC50 ([5]; hela) |
| --- | --- | --- | --- | --- | --- | --- | --- | --- | --- |
| N#Cc1ccccc1C(O)C1=C2C=C[C@@H]3C[C@@]2(OC1=O)[C@H]1CCCCN31 (stereo partly specified) | 38.4% | 5.15 | 4.66 | 4.96 | 4.83 |  |  |  |  |
| N#Cc1cccc(C(O)C2=C3C=C[C@@H]4C[C@@]3(OC2=O)[C@H]2CCCCN42)c1 (stereo partly specified) | 34.7% | 5.15 | 4.60 | 4.75 | 4.81 |  |  |  |  |
| N#Cc1ccc(C(O)C2=C3C=C[C@@H]4C[C@@]3(OC2=O)[C@H]2CCCCN42)cc1 (stereo in doubt; 4a-5-a) |  |  |  |  |  | 5.21 | 4.72 | 4.85 | 4.88 |
| O=C1O[C@@]23C[C@@H](C=CC2=C1C(O)c1ccccc1F)N1CCCC[C@@H]13 (stereo partly specified) | 42.3% | 5.16 | 4.66 | 5.00 | 4.89 |  |  |  |  |
| N#Cc1ccc(C(O)C2=C3C=C[C@@H]4C[C@@]3(OC2=O)[C@H]2CCCCN42)cc1 (stereo in doubt; 4a-5-b) |  |  |  |  |  |  | 4.72 | 4.85 | 4.92 |
| O=C1O[C@@]23C[C@@H](C=CC2=C1C(O)c1cccc(Cl)c1)N1CCCC[C@@H]13 (stereo partly specified) | 35.3% | 4.96 | 4.56 | 4.75 | 4.81 |  |  |  |  |
| O=C1O[C@@]23C[C@@H](C=CC2=C1C(O)c1ccc(F)cc1)N1CCCC[C@@H]13 (stereo in doubt; 4a-2-b) |  |  |  |  |  | 5.29 | 4.72 | 5.00 | 4.90 |
| O=C1O[C@@]23C[C@@H](C=CC2=C1C(O)c1ccc(C(F)(F)F)cc1)N1CCCC[C@@H]13 (stereo in doubt; 4a-6-a) |  |  |  |  |  | 5.56 | 5.08 | 5.65 | 5.06 |
| O=C1O[C@@]23C[C@@H](C=CC2=C1C(O)c1ccc(Br)cc1)N1CCCC[C@@H]13 (stereo in doubt; 4a-4) |  | 5.20 | 4.65 | 4.85 | 4.89 |  |  |  |  |
| O=C1O[C@@]23C[C@@H](C=CC2=C1C(O)c1cccc([N+](=O)[O-])c1)N1CCCC[C@@H]13 (stereo partly specified) | 36.2% | 5.39 | 5.06 | 5.17 | 5.00 |  |  |  |  |
| O=C1O[C@@]23C[C@@H](C=CC2=C1C(O)c1ccc(F)cc1)N1CCCC[C@@H]13 (stereo in doubt; 4a-2) [listing 2 of 2 here] |  | 5.30 | 4.70 | 5.00 | 4.89 |  |  |  |  |
| O=C1O[C@@]23C[C@@H](C=CC2=C1C(O)c1ccccc1Cl)N1CCCC[C@@H]13 (stereo partly specified) | 42.4% | 5.15 | 4.70 | 5.04 | 4.98 |  |  |  |  |

Now from value to compound, other results behind:

| inhibition [1] | Compound | pIC50 ([2]; Homo sapiens, A549, 72 h) | pIC50 ([3]; Homo sapiens, SH-SY5Y, 72 h) | pIC50 ([4]; Homo sapiens, HepG2, 72 h) | pIC50 ([5]; Homo sapiens, HeLa, 72 h) | pIC50 ([2]; a549) | pIC50 ([3]; sh-sy5y) | pIC50 ([4]; hepg2) | pIC50 ([5]; hela) |
| --- | --- | --- | --- | --- | --- | --- | --- | --- | --- |
| 45.7% | N#Cc1ccc(C(O)C2=C3C=C[C@@H]4C[C@@]3(OC2=O)[C@H]2CCCCN42)cc1 (stereo in doubt; 4a-5) |  |  |  |  |  |  |  |  |
| 31.8% | O=C1O[C@@]23C[C@@H](C=CC2=C1C(O)c1ccc(O)cc1)N1CCCC[C@@H]13 (stereo partly specified) | 5.16 | 4.64 | 4.77 | 4.72 |  |  |  |  |
| 31.6% | COc1ccc(C(O)C2=C3C=C[C@@H]4C[C@@]3(OC2=O)[C@H]2CCCCN42)cc1 (stereo partly specified) | 5.00 | 4.65 | 4.75 | 5.00 |  |  |  |  |
| 48.9% | O=C1O[C@@]23C[C@@H](C=CC2=C1C(O)c1ccc(Cl)cc1)N1CCCC[C@@H]13 (stereo in doubt; 4a-3) |  |  |  |  |  |  |  |  |
| 30.9% | CSc1ccc(C(O)C2=C3C=C[C@@H]4C[C@@]3(OC2=O)[C@H]2CCCCN42)cc1 (stereo partly specified) | 5.04 | 4.68 | 4.78 | 4.75 |  |  |  |  |
| 24% | O=C1O[C@@]23C[C@@H](C=CC2=C1C(O)c1ccccc1)N1CCCC[C@@H]13 (stereo partly specified) | 5.15 | 4.59 | 4.70 | 4.67 |  |  |  |  |
| 49.8% | O=C1O[C@@]23C[C@@H](C=CC2=C1C(O)c1ccc(F)cc1)N1CCCC[C@@H]13 (stereo in doubt; 4a-2) [listing 1 of 2 here] |  |  |  |  |  |  |  |  |
